# KCNK3 block – human KCNK3 channel inhibitors, primary screen, CHO cells, FluxOR thallium flux, B-score; Potassium channel subfamily K member 3 (Homo sapiens), O14649; FluxOR fluorescence; stronger effect = lower value; B-score at 10 µM; hit rate 0.84% among 340,000;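 active means B-score under library mean minus 4 SD, starting fluorescence ratio at most library mean plus 5 SD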;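 further: more negative B-score means stronger inhibition of thallium flux through KCNK3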
# KCNQ1 block – inhibitors of human KCNQ1 channel, primary screen, cell-based, thallium flux, high-throughput; CHO-K1 KCNQ1, FluxOR thallium flux fluorescence; stronger effect = higher value; B-score at 10 µM; hit rate 1.3% among 310,000; AID 2642, 2010;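 active means compounds whose thallium flux B-score, printed positive for inhibition, exceeds three library SD while starting fluorescence stays within three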;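 further: channel opened by potassium depolarization with thallium stimulus after 20 min compound exposure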
# KCNK9 inh – KCNK9 potassium channel inhibitors, primary screen, HEK293 cells, thallium flux; B-score at 10 µM; hit rate 1.2% among 310,000; FluxOR thallium flux fluorescence; stronger effect = lower value; Potassium channel subfamily K member 9 (Homo sapiens), Q9NPC2; AID 488922, 2010;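 active means ratio B-score over 3 SD below the library mean, with starting fluorescence within 5 SD of its mean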;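 further: negative B-score means less thallium flux so channel inhibition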
# Target sequence (Q9NPC2 whole entry, looked up): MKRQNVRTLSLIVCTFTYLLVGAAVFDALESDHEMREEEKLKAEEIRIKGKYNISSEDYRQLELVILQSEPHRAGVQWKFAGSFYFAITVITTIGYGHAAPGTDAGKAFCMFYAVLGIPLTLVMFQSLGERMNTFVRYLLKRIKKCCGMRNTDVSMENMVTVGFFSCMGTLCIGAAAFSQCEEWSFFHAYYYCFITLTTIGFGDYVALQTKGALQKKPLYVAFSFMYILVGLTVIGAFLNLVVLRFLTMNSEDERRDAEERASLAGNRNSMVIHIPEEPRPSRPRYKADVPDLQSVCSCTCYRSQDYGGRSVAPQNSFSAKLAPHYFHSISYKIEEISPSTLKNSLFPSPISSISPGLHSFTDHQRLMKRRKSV
# hERG rescue – hERG rescue from dofetilide block, primary screen, cell-based, CHO-hERG, FluxOR thallium flux, dofetilide IC70; Voltage-gated inwardly rectifying potassium channel KCNH2 (Homo sapiens), Q12809; dofetilide IC70 present; activation (rescue from dofetilide block), less the hit threshold, % at 10 µM; hit rate 0.51% among 310,000;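 active means activation above the mean of controls blocked by dofetilide plus 5 SD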;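 further: thallium influx through hERG after potassium depolarization seen as dye fluorescence rise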
# KCNQ1 pot – potentiators or activators of KCNQ1 channel, primary screen, cell-based, thallium flux, high-throughput | Potassium voltage-gated channel subfamily KQT member 1 (Homo sapiens), P51787 | CHO-K1 KCNQ1, thallium flux FluxOR fluorescence; stronger effect = higher value | B-score at 10 µM | hit rate 0.35% among 310,000;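 active means fluorescence ratio B-score, a plate-corrected score, at least three library SD, with initial intensity B-score within 5 SD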
#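 Assay system: CHO-K1 cells stably expressing KCNQ1; Medium: assay buffer with matched DMSO; Also added: K+/Tl+ depolarizing stimulus; Dosing: single dose; Timing: dye 90 min, compound 20 min, room temperature; Measured by: kinetic FluxOR thallium fluorescence, 10-s 1-Hz baseline, 110-s post-stimulus read; Read-out: peak-minus-minimum fluorescence over initial fluorescence, negative-control normalized, B-scored.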
# KCNK9 block conf – KCNK9 potassium channel inhibitors, confirmation, HEK293 cells, thallium flux, duplicate; shares compounds with KCNK9 inh; FluxOR thallium flux fluorescence; inhibition, % at 10 µM; hit rate 43% among 4,900;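 active means thallium signal inhibited by more than 5 SD of the compound-free buffer control wells, on both duplicate plates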;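 further: 0% = assay buffer control wells without compound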
# Kir2-1 spec – mouse Kir2.1 channel inhibition, confirmation, selectivity assay for KCNK9 modulator project, cell-based, HEK293, thallium flux; shares compounds with KCNK9 inh; Kir2.1 cells, FluxOR thallium flux fluorescence; inhibition, % at 10 µM; hit rate 4% among 4,900; AID 492993, 2010;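 active means thallium signal drop more than 5 SD beyond the mean of the no-compound control wells, seen in both duplicate plates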;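 further: signal is fluorescence rise after thallium addition divided by baseline fluorescence; plate controls were assay buffer only for no effect and full block by chlorpromazine control for full effect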
# KCNK9 uninduced – thallium flux in non-induced HEK293 cells, confirmation, counter-screen for KCNK9 inhibitor project, cell-based, second counter screen, non-induced KCNK9-HEK293 | shares compounds with KCNK9 inh | FluxOR thallium flux | inhibition, % at 10 µM | hit rate 40% among 4,900;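 active means thallium signal drop beyond 5 SD of the untreated control mean, on both duplicate plates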;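 further: plate controls were buffer only IC0 wells for no effect and SID17386958 at its maximal inhibitory level for full effect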
# * marks the source's active call; other numbers are inactive results; i = inactive; · = no result given. The list is not random: actives were taken first. Their share in the collection is about 3.1%.
SMILES,KCNK3 block,KCNQ1 block,KCNK9 inh,hERG rescue,KCNQ1 pot,KCNK9 block conf,Kir2-1 spec,KCNK9 uninduced
COc1cccc(NC(=O)[C@H](CC(C)C)NC(=O)N2CCn3c2nc2ccccc23)c1,i,i,-9.9*,-6,i,i,i,i
Cc1nc(N2CCN(C)CC2)c2sc(=S)n(-c3ccccc3)c2n1,i,i,i,-7,i,·,·,·
COc1ccc(F)cc1S(=O)(=O)N1CCN(Cc2ccc3c(c2)OCO3)CC1,i,i,i,-10,i,i,i,i
O=C(OC1C2CCC1C1CN(CCc3ccccc3)CC12)c1ccccc1 (centres undefined),i,i,i,-15,i,i,i,i
O=C(COC(=O)c1cccnc1Cl)Nc1ccccc1OC(F)F,i,i,i,-2,i,·,·,·
CC(C)COc1ccc(C(=O)Nc2scc(-c3ccc(Cl)cc3Cl)c2C(N)=O)cc1,i,i,i,-12,i,i,i,i
Cc1nc(N2CCN(C)CC2)c2c(C)c(C(=O)Nc3ccc(F)cc3)sc2n1,i,i,i,-4,i,·,·,·
Cc1ccc(SCC(=O)NCCSCc2ccccc2)cc1,i,i,i,-10,i,i,i,i
CSCCC(NS(=O)(=O)c1ccc(C)cc1)C(=O)N1CC=C(c2ccccc2)CC1 (centres undefined),i,i,i,-12,i,·,·,·
CN(C)CC/C=C1\c2ccc(F)cc2Sc2cc(F)c(Cl)cc21,i,i,i,-19,i,i,45%*,i
O=c1ccc(C(F)(F)F)cn1Cc1cc(=O)n2ccsc2n1,i,i,i,0,i,·,·,·
COC(=O)c1ccc(C2C(C#N)=C(N)Oc3cc(N)ccc32)cc1 (centres undefined),i,i,i,-3,i,·,·,·
CCN(CC)S(=O)(=O)c1cc(NC(=O)CCNC(=O)c2ccco2)ccc1C,i,i,i,-3,i,·,·,·
Cn1c(C(=O)N2CCCC(C(=O)NCCCSC3CCCCC3)C2)cc2sccc21 (centres undefined),i,i,i,-4,i,i,i,i
COc1cc(/C=N/NC(=O)C(=O)/C=C2\NC3(CCCC3)Cc3ccccc32)ccc1O,i,i,-11*,-7,i,44%*,i,28%*
Cc1ccc(CN2CCSc3ccc(C(=O)NCC4CCCO4)cc32)cc1 (centres undefined),i,i,i,-6,i,·,·,·
Cc1ccc(C(=O)N2CC3(C)CN(C(=O)c4ccc(C)cc4)CC(C)(C2)C3=O)cc1,i,i,i,-13,i,·,·,·
Cc1ccc(C)c(NC(=O)CN(C)C(=O)c2cc3ccccc3oc2=O)c1,i,·,·,·,·,·,·,·
COc1ccc(C)cc1NC(=O)/C=C/c1ccc(OC)c(S(=O)(=O)N2CCOCC2)c1,i,·,·,·,·,·,·,·
Cc1cccc(N2CCN(Cc3nc(-c4ccccc4Cl)oc3C)CC2)n1,i,i,i,-13,i,i,i,i
COc1cccc(/C(C#N)=C/c2c(-c3ccc(Cl)cc3)nc3c(C)cccn23)c1,i,8*,-8.9*,-6,i,58%*,i,38%*
CCN(CC)S(=O)(=O)c1ccc(N2CCOCC2)c(NC(=O)C23CC4CC(CC(Cl)(C4)C2)C3)c1,i,i,i,-10,i,i,i,i
OC[C@@H]1[C@@H](c2ccc(F)cc2)C(c2cccc(Cl)c2)=NN1c1ccccc1,i,·,·,·,·,·,·,·
Cc1cccc(C)c1-n1c(C)cc(/C=N/NC(=O)CSc2ncccn2)c1C,i,i,-9.5*,-12,i,50%*,i,28%*
O=C(Cc1ccc(Cl)cc1)Nc1ccc(N2CCN(C(=O)c3ccco3)CC2)c(Cl)c1,i,i,-9.8*,-2,i,30%*,35%*,i
SMILES,KCNK3 block,KCNQ1 block,KCNK9 inh,hERG rescue,KCNQ1 pot,KCNK9 block conf,Kir2-1 spec,KCNK9 uninduced
Cc1ccc(OCCNC(=O)C(C)SCC(=O)Nc2ccc(F)cc2)cc1 (centres undefined),i,·,·,·,·,·,·,·
O=C(CN1CSCC1=O)N1CCN(S(=O)(=O)c2ccc(Cl)cc2)CC1,i,·,·,·,·,·,·,·
Cc1ccccc1OCCN1CCC(Cc2ccccc2)CC1,i,i,i,-14,i,i,i,i
CCOc1ccc(Br)cc1CC(=O)O,i,i,i,-7,i,·,·,·
C=CCOc1ccccc1CN1CCC(Oc2cc(C(=O)NC3CC3)ccc2OC)CC1,i,i,i,-11,i,·,·,·
COc1ccc(Cl)cc1NC(=O)CN(C)C1CCS(=O)(=O)C1 (centres undefined),i,·,·,·,·,·,·,·
CCC(CC)C(=O)Oc1c(Sc2ccccc2[N+](=O)[O-])c(C)nn1C(C)(C)C,i,i,-12*,-12,i,52%*,i,33%*
CCc1ccc(NC(=S)N(CCCN2CCOCC2)Cc2ccco2)cc1,i,i,i,-9,i,·,·,·
COc1ccccc1OCCSc1nnnn1-c1ccc(C)cc1,i,i,i,-9,i,i,i,i
O=C(Nc1cccc(NC(=O)c2cc([N+](=O)[O-])ccc2Cl)n1)c1cc([N+](=O)[O-])ccc1Cl,-9.9*,i,-8.2*,-12,i,i,i,26%*
Cc1ccc(NC(=O)CCc2c(C)nc3ncnn3c2C)cc1,i,i,i,-12,i,·,·,·
COc1ccc(NC(=O)COC(=O)Cn2cnc3ccccc3c2=O)c(OC)c1,i,·,·,·,·,·,·,·
O=C(Cn1c(=O)n(Cc2ccco2)c(=O)c2c3c(sc21)CCCCC3)Nc1ccccc1,i,6*,i,1,i,i,i,34%*
O=C(c1ccc([N+](=O)[O-])s1)N1CCN(c2ccc(C(F)(F)F)cn2)CC1,i,i,i,-3,i,·,·,·
CN(C(=O)COc1cc(=O)n(C)c2ccccc12)c1cccc(Cl)c1,i,i,i,-14,i,·,·,·
